The source of these data is ChEMBL document CHEMBL1129039 (J Med Chem, 1996).

Calls of active or inactive are those of the source.

In series [1] the target is T1, B2 bradykinin receptor (Rattus norvegicus, UniProt P25023).
T1 sequence (P25023 whole entry): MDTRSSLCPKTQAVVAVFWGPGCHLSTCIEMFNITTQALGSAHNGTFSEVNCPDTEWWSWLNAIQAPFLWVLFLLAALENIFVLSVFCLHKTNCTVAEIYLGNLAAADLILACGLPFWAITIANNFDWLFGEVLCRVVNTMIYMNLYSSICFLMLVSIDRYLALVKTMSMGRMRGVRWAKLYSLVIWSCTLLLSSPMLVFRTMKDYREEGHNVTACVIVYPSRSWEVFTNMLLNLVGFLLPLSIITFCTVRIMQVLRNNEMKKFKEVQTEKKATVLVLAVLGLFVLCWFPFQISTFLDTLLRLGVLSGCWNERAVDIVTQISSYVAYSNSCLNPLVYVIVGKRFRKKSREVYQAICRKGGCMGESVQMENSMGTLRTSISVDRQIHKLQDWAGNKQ
Put plainly: In vitro Bradykinin receptor B2 antagonist activity by using rat uterus functional assay. The class given is tissue-based. Conditions: for Kb: read-out: pA2 (converted). Put shortly:
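Uterine horns from female Sprague-Dawley rats primed with stilbesterol (100 μg/kg) 18 h earlier. Tissue held at 1 g tension in De Jalon's solution, 31 °C, aerated. Potency by Arunlakshana-Schild analysis.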

The nature of series [2]: In vitro stability was measured in porcine lung tissue preparation. Type of series: ADME, Sus scrofa. The note with it: pig. Put shortly:
(§1)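 Lung or kidney cortical membranes made by differential centrifugation and stored at -20 °C. Dilutions in PBS: porcine kidney 1:10, rat kidney 1:100, porcine lung 1:1. Compound at 1 mM in PBS, 10 μL, incubated with 90 μL diluted membranes for various times. Quenched with ethanol, centrifuged.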

Series [3] can be described thus: In vitro stability was measured in human plasma tissue preparation. The class given is ADME.
Series [4] in a line: In vitro stability was measured in porcine kidney tissue preparation. Type of series: ADME, Sus scrofa. Conditions: pig. The method in brief: as §1
Series [5] is described as follows: In vitro stability was measured in rat kidney tissue preparation. Type of series: ADME. Put shortly:
as §1

Series [6] has as its target T2, B2 bradykinin receptor (Homo sapiens, UniProt P30411).
T2 sequence (P30411 whole entry): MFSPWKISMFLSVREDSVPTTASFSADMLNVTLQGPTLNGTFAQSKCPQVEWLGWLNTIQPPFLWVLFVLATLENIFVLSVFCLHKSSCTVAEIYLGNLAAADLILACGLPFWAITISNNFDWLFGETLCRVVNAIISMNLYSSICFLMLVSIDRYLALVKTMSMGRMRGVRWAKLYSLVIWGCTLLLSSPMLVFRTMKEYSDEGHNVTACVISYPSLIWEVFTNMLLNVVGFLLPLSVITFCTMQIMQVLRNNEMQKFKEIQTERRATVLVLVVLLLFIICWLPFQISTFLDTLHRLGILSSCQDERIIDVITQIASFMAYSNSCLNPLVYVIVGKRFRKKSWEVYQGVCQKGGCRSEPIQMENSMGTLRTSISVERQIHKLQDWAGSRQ
Put plainly: Binding affinity towards Bradykinin receptor B2 in human S34 clone cells. Type of series: cell-based.

Series [7] is described as follows: Binding affinity towards bradykinin receptor using [3H]BK as radioligand in guinea pig ileum. The class given is tissue-based, Cavia porcellus. Put shortly:
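Ileal membranes from Duncan-Hartley guinea pigs, 0.2 mg/mL, room temperature in 25 mM TES pH 6.8 with 1,10-phenanthroline, DTT, captopril, bacitracin, thiorphan, 0.1% BSA. […] Filtered on PEI-pretreated GF/B, washed with cold Tris pH 7.5/NaCl/BSA, scintillation counted. Mean ± SD, n = 4.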

For series [8], the system named is Oryctolagus cuniculus. As to the kind of experiment: Percent inhibition after intravenously administration compound at 60 min in rabbit; expressed as percent inhibition. Type of series: functional.
Series [9] relates to Oryctolagus cuniculus. Put plainly: Effective dose for bradykinin B1 activity after administration (3 ug/kg/min) in rabbit. The class given is functional.
The subject of series [10] is Oryctolagus cuniculus. Put plainly: Effective dose for bradykinin B2 activity after administration (0.1 ug/kg/min) in rabbit. The class given is functional.
The subject of series [11] is Oryctolagus cuniculus. Put plainly: Effective dose for bradykinin B2 activity after administration (0.03 ug/kg/min) in rabbit. Type of series: functional.
Series [12] has as its system Rattus norvegicus. As to the kind of experiment: Percent inhibition after subcutaneously administration compound at 3H in rat; expressed as percent inhibition. Type of series: functional.
Series [13] relates to Oryctolagus cuniculus. Put plainly: Effective dose for bradykinin B2 activity after administration (0.01 ug/kg/min) in rabbit. The class given is functional.
Series [14] deals with Oryctolagus cuniculus. As to the kind of experiment: Effective dose for bradykinin B1 activity after administration (10 ug/kg/min) in rabbit. The class given is functional.
The subject of series [15] is Oryctolagus cuniculus. As to the kind of experiment: Effective dose for bradykinin B1 activity after administration (1 ug/kg/min) in rabbit. Type of series: functional.
Series [16] has as its system Oryctolagus cuniculus. Put plainly: Selectivity was determined as response after administration (0.1 ug/mg/kg) to that of preantagonist response in rabbit; B2 block only. Type of series: functional, organism-based.
Series [17] is filed under the species Rattus norvegicus. As to the kind of experiment: Percent recovery was evaluated in rat. The class given is functional, organism-based. Put shortly:
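Same rat uterus preparation. […] Its pD2 is compared with the initial control pD2. The difference against concurrent control gives percentage recovery of agonist response.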

Series [18] deals with B1 bradykinin receptor (Oryctolagus cuniculus). As to the kind of experiment: In vitro Bradykinin receptor B1 antagonist activity in functional tissue within rabbit aorta.

As a reminder, the half-life is the time needed for the level to fall by half in the phase considered. Lower therefore signals fast loss. As for `NC(N)=NCCC[C@@H](N)C(=O)N[C@@H](CCCN=C(N)N)C(=O)N1CCC[C@H]1C(=O)N1C[C@H](O)C[C@H]1C(=O)NCC(=O)N[C@@H](Cc1cccs1)C(=O)N[C@@H](CO)C(=O)N1Cc2ccccc2C[C@@H]1C(=O)N1[C@H](C(=O)N[C@@H](CCCN=C(N)N)C(=O)O)C[C@@H]2CCCC[C@@H]21` [ICATIBANT], at B2 bradykinin receptor [1], the Kb was 0.316 nM. In addition, the half-life in series [2], in [3], in series [4] and in [5] was above 6 h in each case.

The pA2 is the negative logarithm of the molar antagonist concentration that doubles the agonist concentration needed for the same response. For orientation: Ki means the dissociation constant of the complex between target and ligand, obtained from inhibition or displacement. Read a low Ki as tighter binding. With `N=C(N)NCCCCC(=O)N[C@@H](CCCNC(=N)N)C(=O)N1CCC[C@H]1C(=O)N1C[C@H](O)C[C@H]1C(=O)NCC(=O)N[C@@H](Cc1cccs1)C(=O)N[C@@H](CO)C(=O)N1Cc2ccccc2C[C@@H]1C(=O)N(CC(=O)N[C@@H](CCCNC(=N)N)C(=O)O)C1CCCCC1`, the pA2 at B2 bradykinin receptor [1] worked out at 9.09. In addition, the values for the half-life in series [2], in series [3] and in [4] were above 6 h, above 6 h and 3.9 h, respectively. The same compound had a Ki at B2 bradykinin receptor [6] of 12 nM. The “Log Ki” value in [7] is given as -8.85.

Usually Inhibition stands for the drop in the measured response relative to a control, in per cent. The low end stands for a weak effect, the high end for a strong effect. For `NC(N)=NCCCC(N)C(=O)NC(CCCN=C(N)N)C(=O)N1CCC[C@H]1C(=O)N1C[C@H](O)C[C@H]1C(=O)NCC(=O)N[C@@H](Cc1cccs1)C(=O)N[C@@H](CO)C(=O)N1Cc2ccccc2C[C@@H]1C(=O)N(CC(=O)NC(CCCN=C(N)N)C(=O)O)C1CCCCC1` (stereo in doubt) [listing 1 of 3 here], the Inhibition with Oryctolagus cuniculus [8] and in the series on Rattus norvegicus [12] was 100% each time. Moreover, the ED50 in the series with Oryctolagus cuniculus [9] was 2.9 µg/mg/kg; in the series with Oryctolagus cuniculus [10], 0.051 µg/mg/kg; in the series on Oryctolagus cuniculus [11], 0.051 µg/mg/kg; in the series on Oryctolagus cuniculus [13] it was 0.051 µg/mg/kg; in the series on Oryctolagus cuniculus [14], 2.9 µg/mg/kg; in the series with Oryctolagus cuniculus [15] it was 2.9 µg/mg/kg.

On to `NC(N)=NCCCC(N)C(=O)NC(CCCN=C(N)N)C(=O)N1CCC[C@H]1C(=O)N1C[C@H](O)C[C@H]1C(=O)NCC(=O)N[C@@H](Cc1cccs1)C(=O)N[C@@H](CO)C(=O)N1Cc2ccccc2C[C@@H]1C(=O)N(CC(=O)NC(CCCN=C(N)N)C(=O)O)C1CCCCC1` (stereo in doubt) [listing 2 of 3 here], for which, in the series with Oryctolagus cuniculus [16], the Selectivity entry was “inactive”. For the same compound, the Recovery in the series listed under Rattus norvegicus [17] turned out to be 73%.

What is called IC50 is the midpoint of a concentration-inhibition curve. In the case of `NC(N)=NCCCC(N)C(=O)NC(CCCN=C(N)N)C(=O)N1CCC[C@H]1C(=O)N1C[C@H](O)C[C@H]1C(=O)NCC(=O)N[C@@H](Cc1cccs1)C(=O)N[C@@H](CO)C(=O)N1Cc2ccccc2C[C@@H]1C(=O)N(CC(=O)NC(CCCN=C(N)N)C(=O)O)C1CCCCC1` (stereo in doubt) [listing 3 of 3 here], the Kb on B2 bradykinin receptor [1] is 0.49 nM. The half-life in series [2], in [3], in series [4] and in series [5] was above 6 h each time. Also, the affinity on B2 bradykinin receptor [6] corresponds to a Ki of 0.24 nM. In [18], this compound had an IC50 above 10000 nM. Besides, in series [7], the “Log Ki” value was -10.11.
